Measured values as given in publication PMC4203516 (Autophagy, 2014).

Legend:
[1] = test system: autophagic vacuoles in peripheral blood mononuclear cells (PBMC); assay: Autophagic vacuole; type: in vivo, human; settings: 1 wk, 24 h or 4 h after first TEM infusion, data pooled
[2] = test system: cutaneous melanoma metastases; assay: Autophagic vacuole accumulation in serial tumor biopsies by electron microscopy; type: in vivo, human; settings: after 4 h of treatment with TEM, one melanoma patient
Method in brief: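 Cutaneous melanoma metastases sampled serially by punch biopsy from patients on IV temsirolimus 25 mg weekly plus oral HCQ 1200 mg/d. Tumour was dissected on ice and fixed immediately in EM fixative (2% glutaraldehyde, as used for PBMC) before electron microscopy for autophagic vacuoles.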

advanced melanoma = settings: temsirolimus alone, of 33 patients; cited from earlier work

CO[C@H]1C[C@@H]2CC[C@@H](C)[C@@](O)(O2)C(=O)C(=O)N2CCCC[C@H]2C(=O)O[C@H]([C@H](C)C[C@@H]2CC[C@@H](OC(=O)C(C)(CO)CO)[C@H](OC)C2)CC(=O)[C@H](C)/C=C(\C)[C@@H](O)[C@@H](OC)C(=O)[C@H](C)C[C@H](C)/C=C/C=C/C=C/1C [TEM, temsirolimus]
AV/cell in PBMC after TEM treatment alone [1]: no significant increase in AV | AV in tumor tissue compared with baseline [2]: no accumulation of AV | Patients with partial response (advanced melanoma): 1 | Patients with stable disease (advanced melanoma): 0
